Active and inactive are the calls of the source. The rule behind the calls is not given here.
Biological target: Dipeptidyl peptidase 9 (Homo sapiens, UniProt Q86TI2)
Test: Inhibition of DPP9
Settings: not given

Sequence of Dipeptidyl peptidase 9 (Q86TI2 whole entry): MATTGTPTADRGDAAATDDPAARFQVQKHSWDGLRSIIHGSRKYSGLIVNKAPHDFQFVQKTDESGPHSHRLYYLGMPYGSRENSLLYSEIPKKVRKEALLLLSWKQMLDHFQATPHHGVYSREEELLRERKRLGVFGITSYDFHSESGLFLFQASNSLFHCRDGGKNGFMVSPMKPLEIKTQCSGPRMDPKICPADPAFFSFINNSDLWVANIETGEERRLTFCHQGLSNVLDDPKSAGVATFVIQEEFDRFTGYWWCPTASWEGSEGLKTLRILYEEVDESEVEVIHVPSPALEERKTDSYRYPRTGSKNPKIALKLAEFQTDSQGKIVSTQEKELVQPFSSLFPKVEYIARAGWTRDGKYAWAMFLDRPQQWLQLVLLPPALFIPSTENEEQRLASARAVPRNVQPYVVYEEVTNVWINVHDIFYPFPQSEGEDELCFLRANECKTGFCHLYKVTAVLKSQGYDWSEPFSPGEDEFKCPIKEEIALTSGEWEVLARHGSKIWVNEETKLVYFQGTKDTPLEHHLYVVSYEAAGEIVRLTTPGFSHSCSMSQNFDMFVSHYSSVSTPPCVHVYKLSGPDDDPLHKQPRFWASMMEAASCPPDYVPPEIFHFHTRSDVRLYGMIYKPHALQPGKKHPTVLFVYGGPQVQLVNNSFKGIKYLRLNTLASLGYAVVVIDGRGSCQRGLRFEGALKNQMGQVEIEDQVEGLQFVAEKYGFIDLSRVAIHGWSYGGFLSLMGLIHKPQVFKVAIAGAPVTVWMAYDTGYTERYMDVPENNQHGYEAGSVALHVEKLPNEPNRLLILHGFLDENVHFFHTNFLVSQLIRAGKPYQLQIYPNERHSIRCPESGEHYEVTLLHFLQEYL

Structure (SMILES) | IC50 [µM]
Cn1cnc2cc(N3CCC[C@@](C)(N)C3)n(Cc3ccccc3C#N)c2c1=O | > 10
Cl.Cn1c(=O)c2c(cc(N3CCC[C@@](C)(N)C3)n2Cc2cc(F)ccc2Cl)n(C)c1=O | > 10
CN(C)C(=O)Cn1c(=O)n(C)c(=O)c2c1cc(N1CCC[C@@](C)(N)C1)n2Cc1cc(F)ccc1Cl.Cl | > 10
CCn1c(=O)n(C)c(=O)c2c1cc(N1CCC[C@@](C)(N)C1)n2Cc1cc(F)ccc1C#N.Cl | > 10
Cn1cnc2cc(N3CCC[C@@](C)(N)C3)n(Cc3cc(F)ccc3C#N)c2c1=O | > 10
Cc1ccc(F)cc1Cn1c(N2CCC[C@@](C)(N)C2)cc2c1c(=O)n(C)c(=O)n2C.Cl | > 10
Cc1ccc(F)cc1Cn1c(N2CCC[C@@](C)(N)C2)cc2ncn(C)c(=O)c21.Cl | > 10
Cn1cnc2cc(N3CCC[C@@](C)(N)C3)n(Cc3cc(F)ccc3Cl)c2c1=O | > 10
CCOCCCn1c(=O)n(C)c(=O)c2c1cc(N1CCC[C@@](C)(N)C1)n2Cc1cc(F)ccc1Cl | > 10
Cn1c(=O)c2c(cc(N3CCC[C@@](C)(N)C3)n2Cc2ccccc2C#N)n(C)c1=O | > 10
Cl.Cn1c(=O)c2c(cc(N3CCC[C@@](C)(N)C3)n2Cc2cc(F)ccc2Cl)n(CCCO)c1=O | > 10

Tested on: not listed separately
Test: Oral bioavailability in rat at 10 mg/kg
Assay type: ADME, organism-based
Settings: in vivo

Structure (SMILES) | bioavailability [%]
Cc1ccc(F)cc1Cn1c(N2CCC[C@@](C)(N)C2)cc2c1c(=O)n(C)c(=O)n2C.Cl | 69.3

Tested on: not listed separately
Test: Half life in rat at 10 mg/kg, po
Assay type: ADME, organism-based
Design: dose 10 mg/kg, route oral
Settings: in vivo

Structure (SMILES) | half-life [h]
Cc1ccc(F)cc1Cn1c(N2CCC[C@@](C)(N)C2)cc2c1c(=O)n(C)c(=O)n2C.Cl | 4.69

Tested on: Liver microsomes
Test: Metabolic stability in human liver microsomes at 10 uM after 39 mins
Assay type: ADME, Microsome
Settings: 0.5 h, in the assay text read “30 mins” for “39 mins”
Method in brief: (§1)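 Compound incubated for 30 min with hepatic microsomes (human or rat) plus NADPH. Metabolic stability is expressed as clearance in ml/min/mg protein.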

Structure (SMILES) | Microsomal clearance [µL/min/mg]
Cl.Cn1c(=O)c2c(cc(N3CCC[C@@](C)(N)C3)n2Cc2cc(F)ccc2Cl)n(C)c1=O | 82
CN(C)C(=O)Cn1c(=O)n(C)c(=O)c2c1cc(N1CCC[C@@](C)(N)C1)n2Cc1cc(F)ccc1Cl.Cl | 19
CCn1c(=O)n(C)c(=O)c2c1cc(N1CCC[C@@](C)(N)C1)n2Cc1cc(F)ccc1C#N.Cl | 21
Cc1ccc(F)cc1Cn1c(N2CCC[C@@](C)(N)C2)cc2c1c(=O)n(C)c(=O)n2C.Cl | 56
Cc1ccc(F)cc1Cn1c(N2CCC[C@@](C)(N)C2)cc2ncn(C)c(=O)c21.Cl | 48
Cl.Cn1c(=O)c2c(cc(N3CCC[C@@](C)(N)C3)n2Cc2cc(F)ccc2Cl)n(CCCO)c1=O | 16

Biological target: Cytochrome P450 2D6 (Homo sapiens, UniProt P10635)
Test: Inhibition of CYP2D6 in human liver microsomes after 10 mins
Assay type: ADME, Microsome
Settings: not given
Method in brief: (§2)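 Human liver microsomes incubated with test compound and NADPH for 10 min; CYP isoform inhibition reported as IC50.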

Sequence of Cytochrome P450 2D6 (P10635 whole entry): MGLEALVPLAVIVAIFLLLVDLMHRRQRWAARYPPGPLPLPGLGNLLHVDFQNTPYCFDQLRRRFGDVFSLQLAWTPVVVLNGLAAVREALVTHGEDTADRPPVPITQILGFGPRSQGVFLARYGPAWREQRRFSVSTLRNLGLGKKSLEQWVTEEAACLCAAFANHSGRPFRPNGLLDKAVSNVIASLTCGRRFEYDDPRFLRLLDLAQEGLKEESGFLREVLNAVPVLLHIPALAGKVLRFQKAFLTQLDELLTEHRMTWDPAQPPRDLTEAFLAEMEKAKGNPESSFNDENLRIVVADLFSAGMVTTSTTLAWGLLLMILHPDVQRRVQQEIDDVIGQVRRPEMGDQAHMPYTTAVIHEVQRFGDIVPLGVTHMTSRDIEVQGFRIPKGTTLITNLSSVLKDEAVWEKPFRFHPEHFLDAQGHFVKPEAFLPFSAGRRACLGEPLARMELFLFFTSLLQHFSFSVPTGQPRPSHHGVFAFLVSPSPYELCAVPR

Structure (SMILES) | IC50 [µM]
Cl.Cn1c(=O)c2c(cc(N3CCC[C@@](C)(N)C3)n2Cc2cc(F)ccc2Cl)n(C)c1=O | 3.4
CN(C)C(=O)Cn1c(=O)n(C)c(=O)c2c1cc(N1CCC[C@@](C)(N)C1)n2Cc1cc(F)ccc1Cl.Cl | < 0.165
CCn1c(=O)n(C)c(=O)c2c1cc(N1CCC[C@@](C)(N)C1)n2Cc1cc(F)ccc1C#N.Cl | 0.4
Cc1ccc(F)cc1Cn1c(N2CCC[C@@](C)(N)C2)cc2c1c(=O)n(C)c(=O)n2C.Cl | > 40
Cc1ccc(F)cc1Cn1c(N2CCC[C@@](C)(N)C2)cc2ncn(C)c(=O)c21.Cl | 14.3
Cl.Cn1c(=O)c2c(cc(N3CCC[C@@](C)(N)C3)n2Cc2cc(F)ccc2Cl)n(CCCO)c1=O | 0.2

Tested on: Liver microsomes
Test: Metabolic stability in rat liver microsomes at 10 uM after 39 mins
Assay type: ADME, Microsome
Settings: 0.5 h, in the assay text read “30 mins” for “39 mins”
Method in brief: as §1

Structure (SMILES) | Microsomal clearance [µL/min/mg]
Cl.Cn1c(=O)c2c(cc(N3CCC[C@@](C)(N)C3)n2Cc2cc(F)ccc2Cl)n(C)c1=O | 46
CN(C)C(=O)Cn1c(=O)n(C)c(=O)c2c1cc(N1CCC[C@@](C)(N)C1)n2Cc1cc(F)ccc1Cl.Cl | < 10
CCn1c(=O)n(C)c(=O)c2c1cc(N1CCC[C@@](C)(N)C1)n2Cc1cc(F)ccc1C#N.Cl | < 10
Cc1ccc(F)cc1Cn1c(N2CCC[C@@](C)(N)C2)cc2c1c(=O)n(C)c(=O)n2C.Cl | 13
Cc1ccc(F)cc1Cn1c(N2CCC[C@@](C)(N)C2)cc2ncn(C)c(=O)c21.Cl | 264
Cl.Cn1c(=O)c2c(cc(N3CCC[C@@](C)(N)C3)n2Cc2cc(F)ccc2Cl)n(CCCO)c1=O | 17

Tested on: not listed separately
Test: Protein binding in human serum
Assay type: ADME, cell-free
Settings: read-out: PB (converted)

Structure (SMILES) | fraction unbound
Cc1ccc(F)cc1Cn1c(N2CCC[C@@](C)(N)C2)cc2c1c(=O)n(C)c(=O)n2C.Cl | 0.049

Biological target: Dipeptidyl peptidase 8 (Homo sapiens, UniProt Q6V1X1)
Test: Inhibition of DPP8
Settings: not given

Sequence of Dipeptidyl peptidase 8 (Q6V1X1 whole entry): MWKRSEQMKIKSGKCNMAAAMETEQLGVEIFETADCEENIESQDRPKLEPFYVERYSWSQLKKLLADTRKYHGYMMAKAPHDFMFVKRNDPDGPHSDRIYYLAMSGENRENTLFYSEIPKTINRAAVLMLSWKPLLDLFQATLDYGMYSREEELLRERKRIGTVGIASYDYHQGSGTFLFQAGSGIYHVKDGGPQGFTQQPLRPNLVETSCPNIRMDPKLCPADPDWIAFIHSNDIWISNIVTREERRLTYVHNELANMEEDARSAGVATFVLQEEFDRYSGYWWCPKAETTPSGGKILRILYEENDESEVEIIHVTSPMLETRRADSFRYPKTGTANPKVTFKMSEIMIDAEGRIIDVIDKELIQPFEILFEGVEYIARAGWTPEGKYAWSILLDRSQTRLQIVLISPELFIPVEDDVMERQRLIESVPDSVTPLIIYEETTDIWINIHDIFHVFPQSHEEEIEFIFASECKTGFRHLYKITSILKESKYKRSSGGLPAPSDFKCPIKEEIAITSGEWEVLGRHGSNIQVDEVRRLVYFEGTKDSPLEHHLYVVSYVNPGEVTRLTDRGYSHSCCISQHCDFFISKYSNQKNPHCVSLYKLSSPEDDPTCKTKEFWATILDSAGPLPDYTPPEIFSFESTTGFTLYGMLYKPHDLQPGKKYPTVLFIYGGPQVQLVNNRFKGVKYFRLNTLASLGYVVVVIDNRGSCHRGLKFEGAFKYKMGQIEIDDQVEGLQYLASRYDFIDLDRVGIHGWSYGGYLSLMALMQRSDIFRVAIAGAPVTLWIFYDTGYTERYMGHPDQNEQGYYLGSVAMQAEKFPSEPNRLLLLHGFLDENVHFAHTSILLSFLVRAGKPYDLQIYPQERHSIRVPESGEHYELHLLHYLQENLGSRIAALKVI

Structure (SMILES) | IC50 [µM]
Cn1cnc2cc(N3CCC[C@@](C)(N)C3)n(Cc3ccccc3C#N)c2c1=O | > 10
Cl.Cn1c(=O)c2c(cc(N3CCC[C@@](C)(N)C3)n2Cc2cc(F)ccc2Cl)n(C)c1=O | > 10
CN(C)C(=O)Cn1c(=O)n(C)c(=O)c2c1cc(N1CCC[C@@](C)(N)C1)n2Cc1cc(F)ccc1Cl.Cl | > 10
CCn1c(=O)n(C)c(=O)c2c1cc(N1CCC[C@@](C)(N)C1)n2Cc1cc(F)ccc1C#N.Cl | > 10
Cn1cnc2cc(N3CCC[C@@](C)(N)C3)n(Cc3cc(F)ccc3C#N)c2c1=O | > 10
Cc1ccc(F)cc1Cn1c(N2CCC[C@@](C)(N)C2)cc2c1c(=O)n(C)c(=O)n2C.Cl | > 10
Cc1ccc(F)cc1Cn1c(N2CCC[C@@](C)(N)C2)cc2ncn(C)c(=O)c21.Cl | > 10
Cn1cnc2cc(N3CCC[C@@](C)(N)C3)n(Cc3cc(F)ccc3Cl)c2c1=O | > 10
CCOCCCn1c(=O)n(C)c(=O)c2c1cc(N1CCC[C@@](C)(N)C1)n2Cc1cc(F)ccc1Cl | > 10
Cn1c(=O)c2c(cc(N3CCC[C@@](C)(N)C3)n2Cc2ccccc2C#N)n(C)c1=O | > 10
Cl.Cn1c(=O)c2c(cc(N3CCC[C@@](C)(N)C3)n2Cc2cc(F)ccc2Cl)n(CCCO)c1=O | > 10

Biological target: Cytochrome P450 3A4 (Homo sapiens, UniProt P08684)
Test: Inhibition of CYP3A4 in human liver microsomes after 10 mins
Assay type: ADME, Microsome
Settings: not given
Method in brief: as §2

Sequence of Cytochrome P450 3A4 (P08684 whole entry): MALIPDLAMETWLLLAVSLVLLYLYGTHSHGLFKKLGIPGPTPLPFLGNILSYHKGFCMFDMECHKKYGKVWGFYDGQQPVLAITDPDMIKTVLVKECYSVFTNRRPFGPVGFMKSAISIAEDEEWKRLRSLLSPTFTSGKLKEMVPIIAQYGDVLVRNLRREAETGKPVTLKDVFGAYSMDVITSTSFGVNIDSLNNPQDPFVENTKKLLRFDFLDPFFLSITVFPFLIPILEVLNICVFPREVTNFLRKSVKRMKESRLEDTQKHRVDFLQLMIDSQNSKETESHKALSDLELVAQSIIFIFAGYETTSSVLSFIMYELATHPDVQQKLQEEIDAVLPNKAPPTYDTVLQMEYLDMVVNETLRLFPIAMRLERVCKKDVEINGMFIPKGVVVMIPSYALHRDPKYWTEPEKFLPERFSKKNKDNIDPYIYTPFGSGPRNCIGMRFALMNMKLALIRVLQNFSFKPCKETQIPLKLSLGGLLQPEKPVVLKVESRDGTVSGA

Structure (SMILES) | IC50 [µM]
Cl.Cn1c(=O)c2c(cc(N3CCC[C@@](C)(N)C3)n2Cc2cc(F)ccc2Cl)n(C)c1=O | 10.2
CN(C)C(=O)Cn1c(=O)n(C)c(=O)c2c1cc(N1CCC[C@@](C)(N)C1)n2Cc1cc(F)ccc1Cl.Cl | 13.4
CCn1c(=O)n(C)c(=O)c2c1cc(N1CCC[C@@](C)(N)C1)n2Cc1cc(F)ccc1C#N.Cl | 9.4
Cc1ccc(F)cc1Cn1c(N2CCC[C@@](C)(N)C2)cc2c1c(=O)n(C)c(=O)n2C.Cl | 20.2
Cc1ccc(F)cc1Cn1c(N2CCC[C@@](C)(N)C2)cc2ncn(C)c(=O)c21.Cl | 11.9
Cl.Cn1c(=O)c2c(cc(N3CCC[C@@](C)(N)C3)n2Cc2cc(F)ccc2Cl)n(CCCO)c1=O | 7.7

Species on record: Rattus norvegicus
Settings: Zucker-Fatty, 1 mg/kg

Structure (SMILES) | inhibition
Cc1ccc(F)cc1Cn1c(N2CCC[C@@](C)(N)C2)cc2c1c(=O)n(C)c(=O)n2C.Cl | Active

Tested on: not listed separately
Test: Lipophilicity, log P of the compound
Assay type: physicochemical
Settings: octanol/water

Structure (SMILES) | logP
Cn1c(=O)c2c(cc(N3CCC[C@@](C)(N)C3)n2Cc2ccccc2C#N)n(C)c1=O | 0.28

Tested on: not listed separately
Test: Clearance in rat at 1 mg/kg, iv
Assay type: ADME, organism-based
Design: dose 1 mg/kg, route intravenous
Settings: in vivo

Structure (SMILES) | clearance [mL/min/kg]
Cc1ccc(F)cc1Cn1c(N2CCC[C@@](C)(N)C2)cc2c1c(=O)n(C)c(=O)n2C.Cl | 51.5

Species on record: Rattus norvegicus
Settings: Zucker-Fatty, 1 mg/kg
Remark: another data set of the same source

Structure (SMILES) | inhibition
Cc1ccc(F)cc1Cn1c(N2CCC[C@@](C)(N)C2)cc2c1c(=O)n(C)c(=O)n2C.Cl | Active

Tested on: not listed separately
Test: Tmax in rat at 1 mg/kg, iv and 10 mg/kg, po
Assay type: ADME, organism-based
Settings: in vivo

Structure (SMILES) | Tmax [h]
Cc1ccc(F)cc1Cn1c(N2CCC[C@@](C)(N)C2)cc2c1c(=O)n(C)c(=O)n2C.Cl | 3

Tested on: not listed separately
Test: Volume of distribution at steady state in rat at 1 mg/kg, iv
Assay type: ADME, organism-based
Design: dose 1 mg/kg, route intravenous
Settings: in vivo, read-out: Vdss

Structure (SMILES) | Vd [L/kg]
Cc1ccc(F)cc1Cn1c(N2CCC[C@@](C)(N)C2)cc2c1c(=O)n(C)c(=O)n2C.Cl | 14.4

Biological target: T1, Cytochrome P450 1A2 (Homo sapiens, UniProt P05177)
T1 sequence (P05177 whole entry): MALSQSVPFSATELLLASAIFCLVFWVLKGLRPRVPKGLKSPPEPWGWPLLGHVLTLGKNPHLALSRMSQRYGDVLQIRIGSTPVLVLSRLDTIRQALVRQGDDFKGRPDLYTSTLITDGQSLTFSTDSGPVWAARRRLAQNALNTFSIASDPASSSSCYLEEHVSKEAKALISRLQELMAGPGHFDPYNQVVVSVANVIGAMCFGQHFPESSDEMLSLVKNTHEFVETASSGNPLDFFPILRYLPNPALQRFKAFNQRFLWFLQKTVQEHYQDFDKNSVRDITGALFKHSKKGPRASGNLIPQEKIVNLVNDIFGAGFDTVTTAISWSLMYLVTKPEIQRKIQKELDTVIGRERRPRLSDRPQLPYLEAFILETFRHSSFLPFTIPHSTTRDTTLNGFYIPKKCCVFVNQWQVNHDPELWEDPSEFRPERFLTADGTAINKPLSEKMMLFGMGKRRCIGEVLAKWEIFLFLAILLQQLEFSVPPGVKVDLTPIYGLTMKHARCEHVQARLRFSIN
Test: Inhibition of CYP1A2 in human liver microsomes after 10 mins
Assay type: ADME, Microsome
Settings: not given
Method in brief: as §2

Structure (SMILES) | IC50 [µM]
Cl.Cn1c(=O)c2c(cc(N3CCC[C@@](C)(N)C3)n2Cc2cc(F)ccc2Cl)n(C)c1=O | > 40
CN(C)C(=O)Cn1c(=O)n(C)c(=O)c2c1cc(N1CCC[C@@](C)(N)C1)n2Cc1cc(F)ccc1Cl.Cl | 26.3
CCn1c(=O)n(C)c(=O)c2c1cc(N1CCC[C@@](C)(N)C1)n2Cc1cc(F)ccc1C#N.Cl | 26.8
Cc1ccc(F)cc1Cn1c(N2CCC[C@@](C)(N)C2)cc2c1c(=O)n(C)c(=O)n2C.Cl | > 40
Cc1ccc(F)cc1Cn1c(N2CCC[C@@](C)(N)C2)cc2ncn(C)c(=O)c21.Cl | > 40
Cl.Cn1c(=O)c2c(cc(N3CCC[C@@](C)(N)C3)n2Cc2cc(F)ccc2Cl)n(CCCO)c1=O | > 40

— ChEMBL document CHEMBL1287796, “Discovery of new chemotype dipeptidyl peptidase IV inhibitors having (R)-3-amino-3-methyl piperidine as a pharmacophore” (Bioorg Med Chem Lett, 2010)
